Our source for the MIC values is ChEMBL document CHEMBL1137848, “Discovery of isoxazolinone antibacterial agents. Nitrogen as a replacement for the stereogenic center found in oxazolidinone antibacterials” (2004).

In brackets after ≈: the same amount, converted by molar mass. Some results are limits rather than exact numbers.

Common to all, as to assay type: functional
Assay [1] concerns Enterococcus faecalis. In words: Minimum inhibitory concentration against Enterococcus faecalis (strain A20688) in absence of calf serum. Summed up: (§1)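 Broth microdilution MIC per NCCLS method in Mueller-Hinton broth without serum. Final inoculum approximately 5·10⁵ CFU/well in microtiter plates, incubated 35 °C for 18 h in ambient air.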
For assay [2], the system named is Staphylococcus aureus. In words: Minimum inhibitory concentration against methicillin resistant Staphylococcus aureus (strain A27223) in absence of calf serum. In outline: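 Microbroth dilution MIC following the NCCLS method, no serum added. Mueller-Hinton broth, inoculum approximately 5·10⁵ CFU/well, incubated at 35 °C for 18 h in ambient air.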
Assay [3] deals with Staphylococcus aureus. Put plainly: Minimum inhibitory concentration against Staphylococcus aureus (strain A15090) in absence of calf serum. Summed up:
as §1

Another assay deals with Haemophilus influenzae. In words: Minimum inhibitory concentration against Haemophilus influenzae (strain A20191) in absence of calf serum. In outline: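 MIC by NCCLS microbroth dilution in Haemophilus test medium broth without serum. Inoculum approximately 5·10⁵ CFU/well in microtiter plates, incubated at 35 °C for 18 h in ambient air.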
Assay [4] deals with Staphylococcus aureus. In words: Minimum inhibitory concentration against methicillin resistant Staphylococcus aureus (strain A27223) in presence of 50% calf serum. In outline:
(§2)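 Microbroth dilution MIC following the NCCLS method, with 50% calf serum added. Mueller-Hinton broth, inoculum approximately 5·10⁵ CFU/well, incubated at 35 °C for 18 h in ambient air.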

In assay [5] the test system is Staphylococcus aureus. In words: Minimum inhibitory concentration against Staphylococcus aureus (strain A15090) in presence of 50% calf serum. Summed up:
as §2

Assay [6] concerns Enterococcus faecalis. In words: Minimum inhibitory concentration against Enterococcus faecalis (strain A20688) in presence of 50% calf serum. In outline:
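Broth microdilution MIC per NCCLS method in Mueller-Hinton broth supplemented with 50% calf serum. Final inoculum approximately 5·10⁵ CFU/well, incubated 35 °C for 18 h in ambient air.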

As for `COc1cccc(-c2cn(CNC(C)=O)oc2=O)c1`, the MIC against Enterococcus faecalis [1] was 32 µg/mL (≈ 122 µM); in the assay on Staphylococcus aureus [2], 16 µg/mL (≈ 61 µM); with Staphylococcus aureus [3], 32 µg/mL (≈ 122 µM); in the assay with Haemophilus influenzae it was above 64 µg/mL; in the assay with Staphylococcus aureus [4], above 64 µg/mL; in the assay with Staphylococcus aureus [5], 64 µg/mL. Also, the MIC in the assay on Enterococcus faecalis [6] is above 64 µg/mL.

In the case of `CC(=O)NCn1cc(-c2ccc3c(c2)OCO3)c(=O)o1`, the MIC was determined as 1 µg/mL (≈ 3.62 µM) with Enterococcus faecalis [1]; 1 µg/mL (≈ 3.62 µM) with Staphylococcus aureus [2]; 2 µg/mL (≈ 7.24 µM) in the assay with Staphylococcus aureus [3]; 16 µg/mL (≈ 57.9 µM) in the assay with Haemophilus influenzae; 4 µg/mL in the assay on Staphylococcus aureus [4]; 4 µg/mL in the assay with Staphylococcus aureus [5]. Also, in the assay on Enterococcus faecalis [6], the MIC was determined as 8 µg/mL.

Take `CC(=O)NCn1cc(-c2cccc(Cl)c2)c(=O)o1`: the MIC was 16 µg/mL (≈ 60 µM) in the assay with Enterococcus faecalis [1]; 4 µg/mL (≈ 15 µM) with Staphylococcus aureus [2]; 8 µg/mL (≈ 30 µM) against Staphylococcus aureus [3]; 32 µg/mL (≈ 120 µM) with Haemophilus influenzae; 16 µg/mL in the assay on Staphylococcus aureus [4]; above 64 µg/mL with Staphylococcus aureus [5]. For the same compound, the MIC with Enterococcus faecalis [6] was above 64 µg/mL.

With `CC(=O)NCn1cc(-c2cc(C(F)(F)F)cc(C(F)(F)F)c2)c(=O)o1`, the MIC against Enterococcus faecalis [1] is above 128 µg/mL; with Staphylococcus aureus [3] it was above 128 µg/mL; against Haemophilus influenzae, above 64 µg/mL.

`Oc1oncc1-c1ccc(-c2ccccc2)cc1`: the MIC is above 128 µg/mL against Enterococcus faecalis [1]; above 128 µg/mL against Staphylococcus aureus [3]; above 64 µg/mL in the assay with Haemophilus influenzae; above 64 µg/mL in the assay with Staphylococcus aureus [5]; above 64 µg/mL with Enterococcus faecalis [6].

As to `CC(=O)NCn1cc(-c2cc(F)cc(F)c2)c(=O)o1`, the MIC against Enterococcus faecalis [1] is 32 µg/mL (≈ 119 µM); in the assay with Staphylococcus aureus [2], 8 µg/mL (≈ 29.8 µM); against Staphylococcus aureus [3], 8 µg/mL (≈ 29.8 µM); against Haemophilus influenzae, above 64 µg/mL.

With `NC(=O)Cn1cc(-c2ccccc2)c(=O)o1`, the MIC in the assay with Enterococcus faecalis [1] is above 128 µg/mL; with Haemophilus influenzae it was above 64 µg/mL.

`COc1ccc(-c2cn(CNC(C)=O)oc2=O)cc1`: the MIC was determined as 2 µg/mL (≈ 7.63 µM) in the assay on Enterococcus faecalis [1]; 1 µg/mL (≈ 3.81 µM) against Staphylococcus aureus [2]; 2 µg/mL (≈ 7.63 µM) in the assay on Staphylococcus aureus [3]; 16 µg/mL (≈ 61 µM) against Haemophilus influenzae; 4 µg/mL in the assay with Staphylococcus aureus [4]; 4 µg/mL in the assay on Staphylococcus aureus [5]. Also, the MIC in the assay on Enterococcus faecalis [6] is 8 µg/mL.

`CC(=O)NCn1cc(-c2ccc(-c3ccccc3)cc2)c(=O)o1`: the MIC against Enterococcus faecalis [1] was 4 µg/mL (≈ 13 µM); against Staphylococcus aureus [2] it was 1 µg/mL (≈ 3.24 µM); with Staphylococcus aureus [3], 4 µg/mL (≈ 13 µM); in the assay on Haemophilus influenzae, 16 µg/mL (≈ 51.9 µM); with Staphylococcus aureus [4], 64 µg/mL; with Staphylococcus aureus [5], above 64 µg/mL. In the assay on Enterococcus faecalis [6], the MIC is 64 µg/mL.

On to `CSc1ccc(-c2cnoc2O)cc1`, for which the MIC in the assay on Enterococcus faecalis [1] was above 128 µg/mL; against Staphylococcus aureus [3] it was above 128 µg/mL; with Haemophilus influenzae, above 64 µg/mL; with Staphylococcus aureus [5], above 64 µg/mL; in the assay with Enterococcus faecalis [6], above 64 µg/mL.

With `CSc1ccc(-c2cn(CNC(C)=O)oc2=O)cc1`, the MIC against Enterococcus faecalis [1] is 1 µg/mL (≈ 3.59 µM); against Staphylococcus aureus [2], 1 µg/mL (≈ 3.59 µM); with Staphylococcus aureus [3], 2 µg/mL (≈ 7.19 µM); against Haemophilus influenzae it was 8 µg/mL (≈ 28.7 µM); in the assay with Staphylococcus aureus [4], 8 µg/mL; in the assay on Staphylococcus aureus [5], 16 µg/mL. Further, the MIC in the assay on Enterococcus faecalis [6] was found to be 16 µg/mL.

For the compound `COc1ccc(-c2cnoc2O)cc1`, the MIC was above 128 µg/mL against Enterococcus faecalis [1]; above 128 µg/mL in the assay with Staphylococcus aureus [3]; above 64 µg/mL in the assay on Haemophilus influenzae; above 64 µg/mL with Staphylococcus aureus [5]; above 64 µg/mL with Enterococcus faecalis [6].

As to `CC(=O)NCn1cc(-c2ccc(F)c(F)c2)c(=O)o1`, the MIC against Enterococcus faecalis [1] is above 128 µg/mL; with Staphylococcus aureus [2] it was above 128 µg/mL; in the assay with Staphylococcus aureus [3] it was 128 µg/mL (≈ 477 µM); with Haemophilus influenzae, above 64 µg/mL; in the assay with Staphylococcus aureus [5], above 64 µg/mL; in the assay with Enterococcus faecalis [6] it was above 64 µg/mL.

For `CC(=O)NCn1cc(-c2ccc(Cl)cc2)c(=O)o1`, the MIC amounted to 8 µg/mL (≈ 30 µM) against Enterococcus faecalis [1], 4 µg/mL (≈ 15 µM) against Staphylococcus aureus [2], 8 µg/mL (≈ 30 µM) in the assay with Staphylococcus aureus [3] and 32 µg/mL (≈ 120 µM) with Haemophilus influenzae.

For the compound `CC(=O)NCn1cc(-c2ccccc2)c(=O)o1`, the MIC in the assay with Enterococcus faecalis [1] was 16 µg/mL (≈ 68.9 µM); with Staphylococcus aureus [2] it was 4 µg/mL (≈ 17.2 µM); against Staphylococcus aureus [3], 8 µg/mL (≈ 34.4 µM); in the assay on Haemophilus influenzae, 8 µg/mL (≈ 34.4 µM); in the assay with Staphylococcus aureus [4], 8 µg/mL; in the assay on Staphylococcus aureus [5], 16 µg/mL. For the same compound, the MIC with Enterococcus faecalis [6] was found to be 16 µg/mL.

Consider `CC(=O)NCn1cc(-c2cccc(F)c2)c(=O)o1`, for which the MIC with Enterococcus faecalis [1] is 16 µg/mL (≈ 63.9 µM); in the assay with Staphylococcus aureus [2], 4 µg/mL (≈ 16 µM); in the assay on Staphylococcus aureus [3], 8 µg/mL (≈ 32 µM); against Haemophilus influenzae, above 64 µg/mL.

`CC(=O)NCn1cc(-c2ccc(F)cc2)c(=O)o1`: the MIC with Enterococcus faecalis [1] is above 128 µg/mL; against Staphylococcus aureus [3] it was above 128 µg/mL; in the assay with Haemophilus influenzae, 32 µg/mL (≈ 128 µM); in the assay with Staphylococcus aureus [5], above 64 µg/mL; with Enterococcus faecalis [6], above 64 µg/mL.

On to `CC(=O)NCn1cc(-c2ccc(Br)cc2)c(=O)o1`, for which the MIC is 8 µg/mL (≈ 25.7 µM) against Enterococcus faecalis [1]; 2 µg/mL (≈ 6.43 µM) in the assay with Staphylococcus aureus [2]; 4 µg/mL (≈ 12.9 µM) in the assay with Staphylococcus aureus [3]; 8 µg/mL (≈ 25.7 µM) with Haemophilus influenzae; above 64 µg/mL in the assay on Staphylococcus aureus [5]; above 64 µg/mL in the assay with Enterococcus faecalis [6].

As to `CC(=O)NCn1cc(-c2cccc(C(F)(F)F)c2)c(=O)o1`, the MIC is 64 µg/mL (≈ 213 µM) in the assay with Enterococcus faecalis [1]; 16 µg/mL (≈ 53.3 µM) with Staphylococcus aureus [2]; 32 µg/mL (≈ 107 µM) against Staphylococcus aureus [3]; above 64 µg/mL with Haemophilus influenzae; 64 µg/mL in the assay with Staphylococcus aureus [4]; 64 µg/mL in the assay with Staphylococcus aureus [5]. Besides, in the assay on Enterococcus faecalis [6], the MIC was above 64 µg/mL.

Take `CC(=O)NCn1cc(-c2cccc(C)c2)c(=O)o1`: the MIC was 32 µg/mL (≈ 130 µM) with Enterococcus faecalis [1], 4 µg/mL (≈ 16.2 µM) against Staphylococcus aureus [2], 8 µg/mL (≈ 32.5 µM) against Staphylococcus aureus [3] and above 64 µg/mL with Haemophilus influenzae.

Consider `CC(=O)NCn1cc(-c2ccc(C(C)C)cc2)c(=O)o1`, for which the MIC in the assay on Enterococcus faecalis [1] amounted to 2 µg/mL (≈ 7.29 µM); against Staphylococcus aureus [3] it was 1 µg/mL (≈ 3.65 µM); with Staphylococcus aureus [5], 4 µg/mL; in the assay on Enterococcus faecalis [6], 8 µg/mL.

As to `Oc1oncc1-c1ccc2c(c1)OCO2`, the MIC against Enterococcus faecalis [1] was above 128 µg/mL; in the assay on Staphylococcus aureus [3], above 128 µg/mL; in the assay with Haemophilus influenzae, above 64 µg/mL; with Staphylococcus aureus [5], above 64 µg/mL; in the assay on Enterococcus faecalis [6], above 64 µg/mL.

For the compound `COc1cc(OC)cc(-c2cn(CNC(C)=O)oc2=O)c1`, the results for the MIC with Enterococcus faecalis [1], in the assay with Staphylococcus aureus [3] and against Haemophilus influenzae were above 128 µg/mL, above 128 µg/mL and 64 µg/mL (≈ 219 µM), respectively.

As to `COc1ccc(-c2cn(CNC(C)=O)oc2=O)cc1OC`, the MIC against Enterococcus faecalis [1] is above 128 µg/mL; with Staphylococcus aureus [2], 64 µg/mL (≈ 219 µM); in the assay with Staphylococcus aureus [3], 128 µg/mL (≈ 438 µM); against Haemophilus influenzae, above 64 µg/mL; in the assay on Staphylococcus aureus [5] it was above 64 µg/mL; in the assay on Enterococcus faecalis [6] it was above 64 µg/mL.

Take `CC(=O)NC[C@H]1CN(c2ccc(N3CCOCC3)c(F)c2)C(=O)O1` [LINEZOLID]: the MIC was found to be 0.5 µg/mL (≈ 1.48 µM) in the assay on Enterococcus faecalis [1]; 1 µg/mL (≈ 2.96 µM) in the assay on Staphylococcus aureus [2]; 1 µg/mL (≈ 2.96 µM) with Staphylococcus aureus [3]; 8 µg/mL (≈ 23.7 µM) against Haemophilus influenzae; 1 µg/mL with Staphylococcus aureus [4]; 1 µg/mL in the assay on Staphylococcus aureus [5]. Besides, the MIC in the assay on Enterococcus faecalis [6] is 0.5 µg/mL.
